{"data": "Experimental data from different studies", "note": "Each line is one published result; the experiments were not run side by side."}
{"Structure (SMILES)": "CNC(=O)[C@H](Cc1c[nH]cn1)NC(=O)CN(CCCc1ccccc1)CC(=O)O", "method": "shake flask", "medium": "PBS", "time": "2 h", "pH": "pH 7.4", "logD": -1.36}
{"Structure (SMILES)": "O=C(O)C1=Cc2cc3ccc(cc4nc(cc5c(-c6ccccc6)c(C(=O)O)c(c(C(=O)O)c1n2)n5C(=O)O)C=C4)[nH]3", "method": "shake flask", "medium": "aqueous buffer", "pH": "pH 9", "logD": 0.0277}
{"Structure (SMILES)": "CNC(=O)[C@H](Cc1c[nH]cn1)NC(=O)CN(CCCc1ccccc1)CC(=O)OC", "method": "shake flask", "medium": "PBS", "time": "2 h", "pH": "pH 7.4", "logD": 1.07}
{"Structure (SMILES)": "Cc1c(C(=O)NC2CCC(O)CC2)nc(-c2ccc(Cl)cc2Cl)n1-c1ccc(OS(=O)(=O)CCC(F)(F)F)cc1 (stereo not drawn)", "method": "shake flask", "medium": "aqueous buffer", "pH": "pH 7.4", "logD": 4.2}
{"Structure (SMILES)": "CC(C)CN(C[C@@H](O)[C@H](Cc1ccccc1)NC(=O)O[C@H]1CO[C@H]2OCC[C@H]21)S(=O)(=O)c1ccc(N)cc1", "method": "shake flask", "medium": "PBS", "pH": "pH 7.4", "logD": 2.84}
{"Structure (SMILES)": "O=C(C1CCN(c2nnnn2-c2ccccc2)CC1)N1CCCc2c(Cl)cccc21", "method": "shake flask", "medium": "PBS", "pH": "pH 7.4", "logD": 3.6}
{"Structure (SMILES)": "CCCCc1nc2c(N)nc3ccccc3c2n1Cc1ccc(CN)cc1", "method": "shake flask", "medium": "PBS", "pH": "pH 7.4", "logD": 0.42}
{"Structure (SMILES)": "COc1cc2c(cc1OC)CN(CCCCn1ccc3c(OCC[18F])cccc31)C2", "method": "shake flask", "medium": "aqueous buffer", "pH": "pH 7.4", "logD": 2.43}
{"Structure (SMILES)": "Cc1c(C(=O)Nc2ccc(C(F)(F)F)nc2)nc(-c2ccc(Cl)cc2Cl)n1-c1ccc(OS(=O)(=O)CCC(F)(F)F)cc1", "method": "shake flask", "medium": "aqueous buffer", "pH": "pH 7.4", "logD": "> 4.9"}
{"Structure (SMILES)": "C[C@]1(C(=O)O)CSC(c2ccc(OCCCCCCO)cc2O)=N1", "method": "shake flask", "medium": "aqueous buffer", "pH": "pH 7.4", "logD": 0.21}
{"Structure (SMILES)": "Cc1c(C(=O)N[C@@H]2CCCC[C@@H]2N(C)C)nc(-c2ccc(Cl)cc2Cl)n1-c1ccc(OS(=O)(=O)CCC(F)(F)F)cc1 (relative stereo)", "method": "shake flask", "medium": "aqueous buffer", "pH": "pH 7.4", "logD": 3.8}
{"Structure (SMILES)": "CCCc1cc2c(N3CCn4c(nnc4C(F)(F)F)C3)nc(OCC[18F])nc2s1", "method": "shake flask", "medium": "aqueous buffer", "pH": "pH 7.4", "logD": 2.06}
{"Structure (SMILES)": "CCC1=C(C)C2=NC1=Cc1c(C)c(CC)c3[n]1[Fe][n]1c(c(C)c(CCC(=O)O)c1=CC1=NC(=C3)C(C)=C1CCC(=O)O)=C2", "method": "shake flask", "medium": "aqueous buffer", "pH": "pH 9", "logD": 0.552}
{"Structure (SMILES)": "COC(=O)CN(CC(=O)N[C@@H](Cc1c[nH]cn1)C(=O)OC)Cc1ccccc1", "method": "shake flask", "medium": "PBS", "time": "2 h", "pH": "pH 7.4", "logD": 0.82}
{"Structure (SMILES)": "CN1CCN(c2ccc3nc(-c4ccc5nc(-c6ccc(OCCCCNC(=S)Nc7ccc(CC(CN(CCN(CC(=O)O)CC(=O)O)CC(=O)O)N(CC(=O)O)CC(=O)O)cc7)cc6)[nH]c5c4)[nH]c3c2)CC1 (stereo not drawn)", "method": "shake flask", "medium": "PBS", "pH": "pH 7.4", "logD": -1.4}
{"Structure (SMILES)": "COc1ccn2c(Nc3ccccc3F)c(-c3ccncn3)nc2c1", "pH": "pH 7.4", "logD": 2.5}
{"Structure (SMILES)": "CCOCc1nc2c(N)nc3ccccc3c2n1CC(C)(C)O", "method": "shake flask", "medium": "PBS", "pH": "pH 7.4", "logD": 1.14}
{"Structure (SMILES)": "Cc1c(C(=O)N[C@H]2CCCC[C@H]2N)nc(-c2ccc(Cl)cc2Cl)n1-c1ccc(OS(=O)(=O)CCC(F)(F)F)cc1 (racemic)", "method": "shake flask", "medium": "aqueous buffer", "pH": "pH 7.4", "logD": 3.35}
{"Structure (SMILES)": "CN1CCN(c2ccc3nc(-c4ccc5nc(-c6ccc(OCCCC(=O)Nc7ccc(CC(CN(CCN(CC(=O)O)CC(=O)O)CC(=O)O)N(CC(=O)O)CC(=O)O)cc7)cc6)[nH]c5c4)[nH]c3c2)CC1 (stereo not drawn)", "method": "shake flask", "medium": "PBS", "pH": "pH 7.4", "logD": -0.5}
{"Structure (SMILES)": "Cc1c(C(=O)Nc2ccc(F)nc2)nc(-c2ccc(Cl)cc2Cl)n1-c1ccc(OS(=O)(=O)CCC(F)(F)F)cc1", "method": "shake flask", "medium": "aqueous buffer", "pH": "pH 7.4", "logD": "> 4.3"}
{"Structure (SMILES)": "O=C(O)CN(CCCc1ccccc1)CC(=O)N[C@@H](Cc1c[nH]cn1)C(=O)NCc1ccccc1", "method": "shake flask", "medium": "PBS", "time": "2 h", "pH": "pH 7.4", "logD": -0.58}
{"Structure (SMILES)": "Cc1c(C(=O)NN2CCCCC2)nc(-c2ccc(Cl)cc2Cl)n1-c1ccc(OS(=O)(=O)CCC(F)(F)F)cc1", "method": "shake flask", "medium": "aqueous buffer", "pH": "pH 7.4", "logD": 4.9}
{"Structure (SMILES)": "COC(=O)[C@H](Cc1c[nH]cn1)NC(=O)CN(CC(=O)O)Cc1ccccc1", "method": "shake flask", "medium": "PBS", "time": "2 h", "pH": "pH 7.4", "logD": -2.05}
{"Structure (SMILES)": "Cc1c(C(=O)N[C@@H]2CCCC[C@@H]2O)nc(-c2ccc(Cl)cc2Cl)n1-c1ccc(OS(=O)(=O)CCC(F)(F)F)cc1 (single isomer, unassigned)", "method": "shake flask", "medium": "aqueous buffer", "pH": "pH 7.4", "logD": "> 4.3"}
{"Structure (SMILES)": "CN1C(C(=O)Nc2ccccn2)=C(O)c2ccccc2S1(=O)=O", "method": "shake flask", "medium": "aqueous buffer", "time": "48 h", "pH": "pH 7.4", "logD": -0.31}
{"Structure (SMILES)": "Cc1c(C(=O)NN2CCCCC2)nc(-c2ccc(Cl)cc2Cl)n1-c1ccc(OCCC(F)(F)F)cc1", "method": "shake flask", "medium": "aqueous buffer", "pH": "pH 7.4", "logD": 5.4}
{"Structure (SMILES)": "C[C@]1(C(=O)O)CSC(c2ccc(OCCCC(=O)O)cc2O)=N1", "method": "shake flask", "medium": "aqueous buffer", "pH": "pH 7.4", "logD": -2.21}
